The source of these data is PubChem BioAssay.

Active and inactive are the calls of the source.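 How the source made its calls, unless noted: active means viability at or below 10% of carrier control in both of two separate runs; inconclusive means viability at or below 10% in only one of the two runs; inactive means the rest.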

Experiment [1] in a line: reducers of endogenous Her2 protein level, primary screen, SKBR3 breast tumor cells, AlphaScreen, ATP viability (AID 461;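 active means Her2 level under about 52% in both replicate screens, with viability over 70% of control, limit read from the data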;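 on Her2 level: lower value means less Her2 protein in the cells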;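 on viability: percent of carrier control wells set as 100% viability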). The conditions noted are these: 18-24 h, measured here: SKBR3 viability, ATP luminescence, at 10 µM. (In general: Bead proximity is the source of the signal in Alpha formats.)
Experiment [2] has as its target Receptor tyrosine-protein kinase erbB-2 (Homo sapiens) (UniProt P04626). Described as above. As to conditions: 18-24 h, at 10 µM, stronger effect = lower value.
Experiment [3] is described as follows: SK-BR-3 cell growth inhibitors, pilot screen, 24 h, human (AID 572).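 Further: compound exposure lasted between 18 and 24 h rather than exactly 24 h; 100% = carrier-treated control wells.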 As to conditions: SK-BR-3 viability, CellTiter-Glo luminescence, at 10 µM, stronger effect = lower value.
Experiment [4] is described as follows: HUVEC growth inhibition – cell-based, human, primary screen (AID 575;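 active means viability at or below 30% in both replicate assays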;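 further: 100% = median of untreated cell wells with 0.1% DMSO on each plate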). The conditions noted are these: HUVEC proliferation, CellTiter-Glo luminescence, 72 h; at 10 µM; stronger effect = lower value. The gist of the method: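 Test system – primary HUVEC, no more than 12 passages · Dosing – one dose, 10 µM final, 0.1% DMSO · Times – 72 h treatment at 37 °C · Measured by – ATP-based CellTiter-Glo luminescent read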
(In general: ATP-based viability assays read luminescence as a measure of living cells.)

Experiment [5] is described as follows: growth inhibitors of H69AR lung tumor, primary screen, human, duplicate replicates (AID 580;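 active means viability at or under a set limit in both replicates, limit being median viability minus 3 SD, cut at about 48% in these data, passing the limit was not always enough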;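 further: 100% = mean luminescence of untreated wells and 0% = no signal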). The conditions noted are these: H69AR lung tumor cells viability, ATP luminescence, 72 h; at 10 µM; stronger effect = lower value.
Experiment [6] is described as follows: reversal of MRP1-mediated doxorubicin resistance, pilot screen, H69AR cells, doxorubicin co-treatment (AID 601;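 active means viability loss from added drug above about 55%, and viability with drug at most 40%, in both replicates, limit read from the data, passing the limit was not always enough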). As to conditions: CellTiter-Glo, 72 h, at 10 µM; for differential viability (reversal): stronger effect = higher value.
Experiment [7] in a line: 384-well plate pilot, post-Golgi transport modulator project, inhibition of yeast transport mutant growth (AID 636; in the data active means inhibition above about 31%). As to conditions: absorbance 615 nm, about 18 h, stronger effect = higher value.
Experiment [8] in a line: growth suppression of yeast trafficking mutant, preliminary HTS, modulators of trafficking downstream of Golgi apparatus project, 1536-format plate, OD 615 nm (AID 637; in the data active means inhibition above about 30%). As to conditions: yeast transport mutant growth, absorbance 615 nm, 18 h; stronger effect = higher value.
[9] abbreviates: H69AR cells + 2 uM doxorubicin, measured here: viability with 2 uM doxorubicin, stronger effect = lower value.
Where [10] appears, read: H69AR cells, compound alone cytotoxicity.

Chain of Receptor tyrosine-protein kinase erbB-2 (Homo sapiens) (P04626 whole entry, looked up): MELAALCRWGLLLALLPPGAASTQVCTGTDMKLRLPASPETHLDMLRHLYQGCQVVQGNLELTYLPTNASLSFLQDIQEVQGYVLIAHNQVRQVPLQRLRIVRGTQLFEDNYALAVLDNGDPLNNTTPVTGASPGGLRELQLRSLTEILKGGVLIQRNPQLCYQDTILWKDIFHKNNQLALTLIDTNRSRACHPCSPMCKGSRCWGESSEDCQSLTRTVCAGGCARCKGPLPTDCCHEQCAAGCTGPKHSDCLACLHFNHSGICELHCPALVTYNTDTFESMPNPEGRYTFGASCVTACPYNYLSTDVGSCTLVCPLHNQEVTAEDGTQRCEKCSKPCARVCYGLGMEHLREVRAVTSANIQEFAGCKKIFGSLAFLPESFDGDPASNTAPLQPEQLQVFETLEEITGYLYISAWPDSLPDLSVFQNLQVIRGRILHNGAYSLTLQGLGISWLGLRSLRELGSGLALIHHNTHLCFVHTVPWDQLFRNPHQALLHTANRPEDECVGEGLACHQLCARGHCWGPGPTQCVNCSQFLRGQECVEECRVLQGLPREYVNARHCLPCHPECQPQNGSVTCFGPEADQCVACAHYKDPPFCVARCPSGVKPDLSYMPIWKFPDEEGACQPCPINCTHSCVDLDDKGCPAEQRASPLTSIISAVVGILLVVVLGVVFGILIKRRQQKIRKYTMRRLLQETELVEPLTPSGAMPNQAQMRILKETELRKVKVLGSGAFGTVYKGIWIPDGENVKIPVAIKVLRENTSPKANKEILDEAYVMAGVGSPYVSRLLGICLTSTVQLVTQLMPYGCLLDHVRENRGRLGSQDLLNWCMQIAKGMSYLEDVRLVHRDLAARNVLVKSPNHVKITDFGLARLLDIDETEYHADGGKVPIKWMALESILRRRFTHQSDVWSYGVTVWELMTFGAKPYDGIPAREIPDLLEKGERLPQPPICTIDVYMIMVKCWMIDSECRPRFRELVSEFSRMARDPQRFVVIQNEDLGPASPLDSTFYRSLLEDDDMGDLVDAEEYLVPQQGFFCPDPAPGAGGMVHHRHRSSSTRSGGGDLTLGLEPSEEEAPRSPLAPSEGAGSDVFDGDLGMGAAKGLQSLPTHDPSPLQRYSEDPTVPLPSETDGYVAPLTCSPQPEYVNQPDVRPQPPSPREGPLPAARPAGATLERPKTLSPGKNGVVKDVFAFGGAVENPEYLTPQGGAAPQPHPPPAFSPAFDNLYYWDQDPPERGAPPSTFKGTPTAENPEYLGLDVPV

As for `CCCCc1ccc(NC(=O)COCC)cc1`, the viability (usually a read-out of living cells in per cent, often relative to untreated cells) is 110% in experiment [1]; 110% (inactive) in experiment [3]; 92.1% (inactive) in experiment [4]; 93.1% (inactive) in experiment [5]; 85.9% in experiment [6] (setting [9]); 93.1% in experiment [6] (setting [10]). Further, the Her2 level in experiment [2] was 94% (inactive). Moreover, the differential viability (reversal) in experiment [6] (H69AR cells + 2 uM doxorubicin) is 7.21% (inactive). Moreover, the inhibition (in general, the drop in the measured response relative to a control, in per cent) in experiment [7] was -2.63% (inactive); in experiment [8], 5.08% (inactive).
Take `COC(=O)c1nc(N)sc1-c1ccccc1`: the viability was 96% in experiment [1]; 96% (inactive) in experiment [3]; 95.1% (inactive) in experiment [4]; 93.3% (inactive) in experiment [5]; 80% in experiment [6] (setting [9]); 93.3% in experiment [6] (setting [10]). For the same compound, in experiment [2], the Her2 level is 93% (inactive). Moreover, the differential viability (reversal) in experiment [6] (H69AR cells + 2 uM doxorubicin) is 13.3% (inactive). The values for the inhibition in experiment [7] and in experiment [8] were -6.13% (inactive) and 1.43% (inactive), respectively.
As to `CS(=O)(=O)N(CC(=O)Nc1cccc(F)c1)Cc1ccccc1`, the viability in experiment [1] is 78.5%; in experiment [3], 78.5% (inactive); in experiment [4] it was 87.5% (inactive); in experiment [5] it was 103% (inactive); in experiment [6] (setting [9]), 90%; in experiment [6] (setting [10]), 103%. Further, the Her2 level in experiment [2] was 87.5% (inactive). For the same compound, the differential viability (reversal) in experiment [6] (H69AR cells + 2 uM doxorubicin) is 13.1% (inactive). The inhibition in experiment [7] is -3.78% (inactive); in experiment [8], 2.3% (inactive).
`CCOC(=O)C(NC(=O)CC)(Nc1ccc(S(=O)(=O)Nc2onc(C)c2C)cc1)C(F)(F)F` (stereo not given): the viability is 116% in experiment [1]; 116% (inactive) in experiment [3]; 102% (inactive) in experiment [4]; 106% (inactive) in experiment [5]; 97% in experiment [6] (setting [9]); 106% in experiment [6] (setting [10]). Also, the Her2 level in experiment [2] was 97.5% (inactive). In addition, in experiment [6] (H69AR cells + 2 uM doxorubicin), the differential viability (reversal) was 8.86% (inactive). Further, the inhibition in experiment [7] was -3.77% (inactive); in experiment [8] it was -0.48% (inactive).
`COc1ccc(-c2nc(SC)n(S(=O)(=O)c3ccccc3)n2)cc1`: the viability in experiment [1] is 80%; in experiment [3], 80% (inactive); in experiment [4], 86.1% (inactive); in experiment [5] it was 98.1% (inactive); in experiment [6] (setting [9]), 80.6%; in experiment [6] (setting [10]), 98.1%. Besides, the Her2 level in experiment [2] is 114% (inactive). For the same compound, the differential viability (reversal) in experiment [6] (H69AR cells + 2 uM doxorubicin) was 17.5% (inactive). Besides, the inhibition in experiment [7] is 1.73% (inactive); in experiment [8] it was -10.8% (inactive).
Regarding `CCOCCn1c(CN2CCN(c3cccc(Cl)c3)CC2)nc2c1c(=O)n(C)c(=O)n2C`, the viability in experiment [1] was 85%; in experiment [3] it was 85% (inactive); in experiment [4] it was 94.5% (inactive); in experiment [5], 80.1% (inactive); in experiment [6] (setting [9]) it was 38.6%; in experiment [6] (setting [10]), 80.1%. For the same compound, in experiment [2], the Her2 level is 110% (inactive). Moreover, the differential viability (reversal) in experiment [6] (H69AR cells + 2 uM doxorubicin) was 41.5% (inactive). Besides, the inhibition was -3.07% (inactive) in experiment [7] and -6.17% (inactive) in experiment [8].
For the compound `COC(=O)c1ccc(Oc2nc(NC(C)C)nc(N(C)C)n2)cc1`, the viability was 102% in experiment [1]; 102% (inactive) in experiment [3]; 97.2% (inactive) in experiment [4]; 89.5% (inactive) in experiment [5]; 97.1% in experiment [6] (setting [9]); 89.5% in experiment [6] (setting [10]). In addition, in experiment [2], the Her2 level is 91.5% (inactive). In experiment [6] (H69AR cells + 2 uM doxorubicin), the differential viability (reversal) is -7.6% (inactive). Moreover, the inhibition in experiment [7] is -5.14% (inactive); in experiment [8], -2.46% (inactive).
As for `CCS(=O)(=O)N1CCC(C(=O)NC2CCCCC2)CC1`, the viability in experiment [1] is 113%; in experiment [3] it was 113% (inactive); in experiment [4], 92.7% (inactive); in experiment [5] it was 97.4% (inactive); in experiment [6] (setting [9]), 86.1%; in experiment [6] (setting [10]) it was 97.4%. The Her2 level in experiment [2] was 99% (inactive). In experiment [6] (H69AR cells + 2 uM doxorubicin), the differential viability (reversal) was 11.3% (inactive). Moreover, the values for the inhibition in experiment [7] and in experiment [8] were 1.84% (inactive) and 3.28% (inactive), respectively.
For the compound `CC1CCCN(C(=O)CN2CCN(C(=O)c3ccco3)CC2)C1` (stereo not given), the viability was 95.5% in experiment [1]; 95.5% (inactive) in experiment [3]; 91.2% (inactive) in experiment [4]; 93.2% (inactive) in experiment [5]; 81.6% in experiment [6] (setting [9]); 93.2% in experiment [6] (setting [10]). In experiment [2], the Her2 level is 89.5% (inactive). Moreover, the differential viability (reversal) in experiment [6] (H69AR cells + 2 uM doxorubicin) was 11.7% (inactive). Also, the values for the inhibition in experiment [7] and in experiment [8] were -4.13% (inactive) and -1.8% (inactive), respectively.
Regarding `O=c1oc2ccccc2c(N2CCCCC2)c1CN1CCCCC1`, the viability in experiment [1] was 86%; in experiment [3], 86% (inactive); in experiment [4], 86.2% (inactive); in experiment [5], 82.5% (inactive); in experiment [6] (setting [9]) it was 83.3%; in experiment [6] (setting [10]), 82.5%. In addition, the Her2 level in experiment [2] is 99% (inactive). In experiment [6] (H69AR cells + 2 uM doxorubicin), the differential viability (reversal) is -0.775% (inactive). Also, the figures for the inhibition in experiment [7] and in experiment [8] were -1.05% (inactive) and -4.03% (inactive), respectively.
As to `CC1CN(C2CCCCC2)c2nc3c(c(=O)[nH]c(=O)n3C)n2C1` (stereo not given), the viability in experiment [1] was 90.5%; in experiment [3], 90.5% (inactive); in experiment [4] it was 86.1% (inactive); in experiment [5], 82.2% (inactive); in experiment [6] (setting [9]), 84.4%; in experiment [6] (setting [10]) it was 82.2%. Moreover, the Her2 level in experiment [2] is 95% (inactive). In experiment [6] (H69AR cells + 2 uM doxorubicin), the differential viability (reversal) is -2.19% (inactive). The inhibition in experiment [7] was -1.95% (inactive); in experiment [8] it was 7.3% (inactive).
For `O=C(c1cccs1)c1cn(CC(=O)N2CCc3ccccc3C2)c2ccccc12`, the viability in experiment [1] was 93%; in experiment [3], 93% (inactive); in experiment [4], 86.1% (inactive); in experiment [5], 86.9% (inactive); in experiment [6] (setting [9]), 79.5%; in experiment [6] (setting [10]), 86.9%. Further, the Her2 level in experiment [2] was 108% (inactive). The differential viability (reversal) in experiment [6] (H69AR cells + 2 uM doxorubicin) is 7.43% (inactive). Moreover, the inhibition in experiment [7] is -6.13% (inactive); in experiment [8] it was 1.45% (inactive).
In the case of `O=C1NCC(COCc2ccccc2)O1` (stereo not given), the viability was 110% in experiment [1]; 110% (inactive) in experiment [3]; 103% (inactive) in experiment [4]; 108% (inactive) in experiment [5]; 89.4% in experiment [6] (setting [9]); 108% in experiment [6] (setting [10]). Moreover, the Her2 level in experiment [2] is 96% (inactive). For the same compound, the differential viability (reversal) in experiment [6] (H69AR cells + 2 uM doxorubicin) is 18.5% (inactive). The inhibition was -5.6% (inactive) in experiment [7] and 0% (inactive) in experiment [8].
`CC(C)(C)c1ccc(OCC(=O)O)cc1`: the viability was 102% in experiment [1]; 102% (inactive) in experiment [3]; 108% (inactive) in experiment [4]; 104% (inactive) in experiment [5]; 91% in experiment [6] (setting [9]); 104% in experiment [6] (setting [10]). For the same compound, the Her2 level in experiment [2] is 96.5% (inactive). Also, the differential viability (reversal) in experiment [6] (H69AR cells + 2 uM doxorubicin) is 13.4% (inactive). In addition, the results for the inhibition in experiment [7] and in experiment [8] were -5.73% (inactive) and 8.69% (inactive), respectively.
